Assay [1] is filed under the species Cavia porcellus. Briefly: Percent contraction induced by compound at […] in guinea pig gall bladder was determined. It counts as functional.
Assay [2] deals with T1, Cholecystokinin receptor type A (Homo sapiens, UniProt P32238).
T1 sequence (P32238 whole entry): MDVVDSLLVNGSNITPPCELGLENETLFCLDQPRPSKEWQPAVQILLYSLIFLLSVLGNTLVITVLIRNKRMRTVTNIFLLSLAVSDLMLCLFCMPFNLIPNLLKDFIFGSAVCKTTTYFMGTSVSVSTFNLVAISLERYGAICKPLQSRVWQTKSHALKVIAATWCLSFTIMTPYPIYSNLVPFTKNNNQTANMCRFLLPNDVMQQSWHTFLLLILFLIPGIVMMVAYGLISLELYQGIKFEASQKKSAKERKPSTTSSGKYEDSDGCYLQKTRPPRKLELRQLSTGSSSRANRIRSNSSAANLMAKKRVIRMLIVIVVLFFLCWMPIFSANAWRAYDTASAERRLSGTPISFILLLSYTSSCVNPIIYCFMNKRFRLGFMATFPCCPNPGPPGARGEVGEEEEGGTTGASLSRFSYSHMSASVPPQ
Briefly: Displacement of CCK-8 from CHO cell membranes expressing human Cholecystokinin type A receptor. Conditions: for Log IC50: cho.

The target of assay [3] is T2, Gastrin/cholecystokinin type B receptor (Homo sapiens, UniProt P32239).
T2 sequence (P32239 whole entry): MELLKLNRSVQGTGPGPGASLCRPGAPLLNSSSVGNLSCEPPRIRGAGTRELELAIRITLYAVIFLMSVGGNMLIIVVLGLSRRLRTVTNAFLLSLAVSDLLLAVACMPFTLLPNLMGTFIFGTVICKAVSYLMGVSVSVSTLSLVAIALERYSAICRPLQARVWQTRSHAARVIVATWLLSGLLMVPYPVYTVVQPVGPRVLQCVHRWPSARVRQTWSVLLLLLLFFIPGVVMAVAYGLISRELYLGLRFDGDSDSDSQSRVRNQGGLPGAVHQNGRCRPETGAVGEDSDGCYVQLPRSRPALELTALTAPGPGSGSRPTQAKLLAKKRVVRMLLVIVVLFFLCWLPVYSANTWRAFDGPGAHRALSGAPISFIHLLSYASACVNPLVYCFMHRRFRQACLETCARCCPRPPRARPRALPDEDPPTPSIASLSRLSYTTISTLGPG
The assay is described as follows: Displacement of CCK-8 from human Cholecystokinin type B receptor expressing CHO cell membranes. As to conditions: for Log IC50: cho.

For assay [4], the species on record is Cavia porcellus. Briefly: Percent contraction induced by compound at […] in guinea pig gall bladder was determined; Inactive. The class given is functional.
Assay [5] deals with T3, Cholecystokinin receptor type A (Cavia porcellus, UniProt Q63931).
T3 sequence (Q63931 whole entry): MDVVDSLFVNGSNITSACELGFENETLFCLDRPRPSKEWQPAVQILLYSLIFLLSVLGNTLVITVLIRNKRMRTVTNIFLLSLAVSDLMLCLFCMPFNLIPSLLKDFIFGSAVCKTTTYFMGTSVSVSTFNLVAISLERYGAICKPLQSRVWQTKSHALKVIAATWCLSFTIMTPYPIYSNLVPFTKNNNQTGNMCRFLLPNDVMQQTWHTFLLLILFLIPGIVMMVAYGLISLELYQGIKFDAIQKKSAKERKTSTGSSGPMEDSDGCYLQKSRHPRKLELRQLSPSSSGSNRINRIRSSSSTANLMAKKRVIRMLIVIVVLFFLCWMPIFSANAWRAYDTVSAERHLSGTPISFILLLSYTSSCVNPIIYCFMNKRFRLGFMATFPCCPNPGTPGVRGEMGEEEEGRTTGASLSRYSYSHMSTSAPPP
The assay is described as follows: Antagonist activity against CCK-8 induced responses in guinea pig gall bladder was determined. Conditions: for Kb: read-out: pA2 (converted). It counts as functional, tissue-based. In short, it runs like this: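 Isolated guinea pig gallbladder rings in physiological salt solution at 37 °C, 95% O2/5% CO2, pH 7.4, under 1 g resting tension, with isometric force recording. Tissues from at least three animals were incubated 60 min with antagonist (three to five concentrations), then given a cumulative sulfated CCK-8 curve. Paired untreated tissue served as time/solvent control for the concentration ratio. pA2 was derived by Schild analysis.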

Assay [6] is filed under the species Cavia porcellus. Briefly: Effective concentration required to induce contraction of guinea pig gall bladder.

Active and inactive are the calls of the source. No cut-off for these calls is given here.

In the case of `CC(=O)N[C@@H](Cc1c[nH]c2ccccc12)C(=O)N[C@@H](CCCCNC(=O)Nc1ccccc1Cl)C(=O)N[C@@H](CC(=O)O)C(=O)N[C@@H](Cc1ccc(C)cc1)C(N)=O` [listing 1 of 2 here], the Activity in assay [1] was 117%.

In assay [2], `Cc1cccc(NC(=O)N[C@@H]2N=C(c3ccccc3)c3ccccc3N(C)C2=O)c1` [L-365260] had an IC50 of 158 nM.

With `CC(=O)N[C@H](Cc1c[nH]c2ccccc12)C(=O)NC(Cc1cccc(NC(=O)Nc2ccccc2C)c1)C(=O)N[C@H](CC(=O)O)C(=O)N[C@@H](Cc1ccc(C)cc1)C(N)=O` (stereo not given in full), the “Log IC50” value in assay [3] is -4.3; in assay [2], -7.2. Besides, the outcome in assay [4] was inactive. The compound further displayed a pA2 in assay [5] of 7.4.

With `CC(=O)N[C@@H](Cc1c[nH]c2ccccc12)C(=O)N[C@@H](Cc1ccc(NC(=O)Nc2ccccc2C)cc1)C(=O)N[C@@H](CC(=O)O)C(=O)N[C@@H](Cc1ccc(C)cc1)C(N)=O`, the IC50 in assay [3] is 100 µM; in assay [2], 31.6 nM. Besides, the Kb in assay [5] was 39.8 nM.

`CC(=O)N[C@@H](Cc1c[nH]c2ccccc12)C(=O)N[C@@H](CCCCNC(=O)Nc1ccccc1C)C(=O)N[C@@H](CC(=O)O)C(=O)N[C@@H](Cc1ccc(C)cc1)C(N)=O` [listing 1 of 2 here] yielded an Activity in assay [1] of 105%.

For `CC(=O)N[C@@H](Cc1c[nH]c2ccccc12)C(=O)NC(Cc1cccc(NC(=O)Nc2ccccc2C)c1)C(=O)N[C@@H](CC(=O)O)C(=O)N[C@H](Cc1ccc(C)cc1)C(N)=O` (stereo not given in full), the entries for the “Log IC50” value in assay [3] and in assay [2] were -5 and -7, respectively. Also, in assay [4], the outcome was inactive. This compound also yielded a pA2 in assay [5] of 7.2.

For `CC(=O)N[C@@H](Cc1c[nH]c2ccccc12)C(=O)N[C@@H](CCCCNC(=O)Nc1ccccc1C)C(=O)N[C@@H](CC(=O)O)C(=O)N[C@@H](Cc1ccc(C)cc1)C(N)=O` [listing 2 of 2 here], the EC50 in assay [6] was 1.58 nM. The IC50 in assay [3] was 5.01 µM; in assay [2], 20 nM.

As for `CC(=O)N[C@@H](Cc1c[nH]c2ccccc12)C(=O)N[C@@H](Cc1ccc(NC(=O)Nc2ccccc2Cl)cc1)C(=O)N[C@@H](CC(=O)O)C(=O)N[C@@H](Cc1ccc(C)cc1)C(N)=O`, the IC50 in assay [3] is 63.1 µM; in assay [2], 100 nM. For the same compound, in assay [5], the Kb is 79.4 nM.

In the case of `CC(=O)N[C@@H](Cc1c[nH]c2ccccc12)C(=O)NC(Cc1ccc(NC(=O)Nc2ccccc2Cl)cc1)C(=O)N[C@@H](CC(=O)O)C(=O)N[C@H](Cc1ccc(C)cc1)C(N)=O` (stereo not given in full), the result in assay [4] was inactive.

For `CC(=O)N[C@@H](Cc1c[nH]c2ccccc12)C(=O)NC(Cc1ccc(NC(=O)Nc2ccccc2C)cc1)C(=O)N[C@@H](CC(=O)O)C(=O)N[C@H](Cc1ccc(C)cc1)C(N)=O` (stereo not given in full), in assay [4], the result was inactive.

Regarding `CC(=O)N[C@@H](Cc1c[nH]c2ccccc12)C(=O)N[C@@H](CCCCNC(=O)Nc1ccccc1Cl)C(=O)N[C@@H](CC(=O)O)C(=O)N[C@@H](Cc1ccc(C)cc1)C(N)=O` [listing 2 of 2 here], the EC50 in assay [6] was 0.501 nM. The results for the “Log IC50” value in assay [3] and in assay [2] were -6 and -8.3, respectively.
